48 sequences from the EternaBench riboswitch data can be followed below.

The series relates to MS2 coat protein. The series can be described thus: apparent Kd, MS2 coat protein; higher = weaker binding; RNA-MaP array; FMN 200 µM where present. The procedure, abridged:
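SNAP-549-labelled MS2 coat protein, doubled from 0.7 or 1.5 nM to 3 µM, was titrated over designs transcribed by stalled E. coli RNA polymerase on Illumina sequencing-chip clusters. Titrations were run without and then with constant ligand in 100 mM Tris-HCl pH 7.5, 80 mM KCl, 4 mM MgCl2, BSA, DTT, yeast tRNA and Tween-20. The apparent Kd is the median of filtered per-cluster fits to green signal normalised to red-channel RNA signal and control-cluster median Fmax.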

Setting [1] is: designed as: OFF switch for flavin mononucleotide, no ligand.
Where [2] appears, read: ligand present: flavin mononucleotide, designed as: OFF switch for flavin mononucleotide.
[3] abbreviates: designed as: ON switch for flavin mononucleotide, no ligand.
[4] abbreviates: ligand present: flavin mononucleotide, designed as: ON switch for flavin mononucleotide.

Regarding “AAUAACAGAGGAUAUACUGUUUUAUGUGUUUAUUGUUUUGAACAUGAGGAUCACCCAUGUAGAAGGCUGAAUAA”, the apparent Kd (commonly the concentration giving half-maximal binding under the conditions of the assay) worked out at 22.6 nM under setting [1] and 23.2 nM under setting [2].

For “UAUAUAUAGUAAGGAUAUGUAUUAAUUUUUUAAACAGAAGGUACUGACAUGAGGAUCACCCAUGUUUUAGUGUGGGCAUGUAGA”, the “apparent Kd” value is 78.8 nM under setting [1] and 131 nM under setting [2].

On to “AAACAUGUCCGAGGAUAUCUGGAAACAUUUUCAAGAGAAGGCGGACAUGAGGAUCACCCAUGUCUCUCCUCAUCAAGUACAAAU”, for which the “apparent Kd” value by setting is: under setting [1], 7.33 nM; under setting [2], 46.3 nM.

As to “AAAAGCUAAGGAUAUACAUGAGGAUCACCCAUGUACACCGGUACGGGUGCGAACUCCUGUAGAAGGUGGGAUAA”, the “apparent Kd” value was found to be 148 nM under setting [1] and 159 nM under setting [2].

For “UUAUUGUGAGGAUAUCAGGUGUGCUAGCGUACUGGUACAUCUGAGAAGGCACAUGAGGAUCACCCAUGUUUCUU”, the “apparent Kd” value amounted to 23.4 nM under setting [1] and 66.9 nM under setting [2].

On to “GAUCCUUCUGUUAGGAUAUGCUUUGGGCUUCCGCAGCAGAAGGAACAUGAGGAUCACCCAUGUUCGAUGCCGUC”, for which the “apparent Kd” value is 60.4 nM under setting [1] and 59.9 nM under setting [2].

On to “GACUUGGCUACAUGAGGAUCACCCAUGUUUGACUGGAUCAAUUAGGAUAUAGUGAUAUGCAACAAUUAGAAGGGAUGUUUACGG”, for which the “apparent Kd” value reads like this: under setting [3], 56.6 nM; under setting [4], 45.2 nM.

As to “GAUUUCGCAUGAGGAUAUGCUCGCAUUUCAAGAGCAGAAGGUAUGUCAUUAGACAUGAGGAUCACCCAUGUAGUUAAGAUUGAA”, the “apparent Kd” value is, setting by setting: under setting [3], 186 nM; under setting [4], 34.9 nM.

As to “GCGUGAAAUGUAGGAUAUGACACAGGAAACUGGUCAGAAGGACAUGAGGAUCACCCAUGUAAAAUGUUCAAGAAUAACACAUGC”, the “apparent Kd” value runs as follows: under setting [1], 30.3 nM; under setting [2], 87 nM.

For “AGGGUAGUAGGAUAUACAUGAGGAUCACCCAUGUUUCCAUUGCGUGACUGGUCCUAGUGUAGAAGGGCUAGCAC”, the “apparent Kd” value runs as follows: under setting [1], 18.6 nM; under setting [2], 17.6 nM.

Consider “CGAUAACAUAGUUAUCCGUAACGGACAUGAGGAUCACCCAUGUAGGAUAUGUUACUCAACGAGUAACAGAAGGACAUGAGUCUU”, for which the “apparent Kd” value under setting [1] amounted to 38.2 nM and the “apparent Kd” value under setting [2] stood at 324 nM.

In the case of “GGAUAGGACAGAGGAUAUACGUGCUAGAAAUACUAGCAAAAUUUCCUCACAUGAGGAUCACCCAUGUAGAAGGCUGUCCUAUCG”, the “apparent Kd” value is, setting by setting: under setting [1], 14.5 nM; under setting [2], 542 nM.

With “UUGCUACAUGAGGAUCACCCAUGUCAGGAUAUUGUCUAUACCGUGGAAGCUGUGUCGAUAAGAAGGGACUGUCU”, the “apparent Kd” value reads like this: under setting [1], 24.1 nM; under setting [2], 41.6 nM.

As to “UUAAUUCAUGUAGGAUAUCCGAUGCGAAGCGUUGGAGAAGGACAUGAGGAUCACCCAUGUUCUAGCGUCUGAGUACAGAUGCAA”, the “apparent Kd” value under setting [1] is 26.9 nM and the “apparent Kd” value under setting [2] was found to be 88.5 nM.

Turning to “UAAUGACCUGUACCUAGUUGGUGACAUGAGGAUCACCCAUGUCAGGAUAUCGGGUUUGAAAACAACGAGAAGGGACAACGGGUG”, the “apparent Kd” value turned out to be 20.9 nM under setting [1] and 42.1 nM under setting [2].

Turning to “GUGUGCUGAGGAUAUACAGAGGAAGAUAAGAUAAGAUAAUGACAUGAGGAUCACCCAUGUAGAAGGCAGAGUGU”, the “apparent Kd” value was found to be 29.7 nM under setting [1] and 42.4 nM under setting [2].

Take “AUAUAUACAAAGUUACAUGAGGAUCACCCAUGUUUAUUGGGAAGAAGGGUAACAUUAUUAGAUGUAUAGGAUAUUUCACAAUUG”: the “apparent Kd” value under setting [3] came out at 599 nM and the “apparent Kd” value under setting [4] was 327 nM.

In the case of “UGCAUGUAAGGAUAUGCAUCCGCCGGCGAACCGGCGCCACAGCAGAAGGUACAUGAGGAUCACCCAUGUGUCCC”, the “apparent Kd” value is 18.8 nM under setting [1] and 51.6 nM under setting [2].

With “UUGGACGUCGUAGGAUAUGUACGAUAUUCCUACAUGAGGAUCACCCAUGUUGACAUGGAAGAAGGACAGAAGGACGAUGUCCAU”, the “apparent Kd” value was 5.5 nM under setting [3] and 4.87 nM under setting [4].

Turning to “CUGUGUCCGCAGGAUAUGUUAUCCUGAAGGAUCACAGAAGGGCGGACAUGAGGAUCACCCAUGUGAGCCAAAGA”, the “apparent Kd” value under setting [1] is 16.2 nM and the “apparent Kd” value under setting [2] was 17.3 nM.

On to “AACUGACAUGAGGAUCACCCAUGUCAGGAUAUGACUUGAUAGAAAAUAAAAUAUCAUGUCAGAAGGGACAUGGG”, for which the “apparent Kd” value under setting [1] came out at 20.2 nM and the “apparent Kd” value under setting [2] came out at 18.5 nM.

In the case of “GCGUACAUAUCAGGAUAUCAUUGAAUGGAUUAACUCAGUGAAUACAUGAGGAUCACCCAUGUGCUUGAGAAGGGAUUACUACGC”, the “apparent Kd” value was found to be 14.7 nM under setting [1] and 69.9 nM under setting [2].

For the sequence “ACAUGAUAUGUAGGAUAUCACAUUAAUUGAUUCAUAUUUCAAUAUAGCAUUUGAGAAGGACAUUUACAUGAGGAUCACCCAUGU”, the “apparent Kd” value by setting is: under setting [1], 9.18 nM; under setting [2], 8.64 nM.

Consider “GCGUAUAUAAGAUUUAUUAAACAGUCAGAAGGUGAUAAUACGACAUGAGGAUCACCCAUGUAAUUCAAGGAUAUGAUCAUACGC”, for which the “apparent Kd” value reads like this: under setting [3], 98.5 nM; under setting [4], 27.2 nM.

As for “UUAAAUCAUGUAGGAUAUGCAUGGCGAAGCUACGCAGAAGGACAUGAGGAUCACCCAUGUUAUAGCUACCCAGUUCGGUGGCAA”, the “apparent Kd” value runs as follows: under setting [1], 96.1 nM; under setting [2], 221 nM.

For the sequence “AGGGCUUAAUGGCCCUAUGAGAUGAGAAGGGUAGGAGGGUGGAAGUACAUGAGGAUCACCCAUGUACAGGAUAUCAUGCCGAUU”, the “apparent Kd” value worked out at 6.32 nM under setting [1] and 6.07 nM under setting [2].

As for “AUCAGCUCAUCAGGAUAUACAUCACUGCUUCGGCAGUGUAUUAAGAUCACAUGAGGAUCACCCAUGUAGAAGGGAUGAGCUGAU”, the “apparent Kd” value by setting is: under setting [1], 32.7 nM; under setting [2], 347 nM.

Take “GAUUAACAUGAGGAUCACCCAUGUGAGGAUAUGGACUGGCUCACUUUCCGAUUCGGGUCUAGAAGGCGCAUCUU”: the “apparent Kd” value runs as follows: under setting [1], 33.5 nM; under setting [2], 33.2 nM.

Take “UAUUUAUAAUAUUUUAACAUGAGGAUCACCCAUGUCGCUAGACAGGAUAUAUUUUAUUUUUUUAAGUAGAAGGGUCAUAGAUUU”: the “apparent Kd” value runs as follows: under setting [3], 75.1 nM; under setting [4], 96.9 nM.

As to “GUAGCAAUCGGAGGAUAUUCAUGAAACAUGAGGAUCACCCAUGUUAAUAUGGGAGAAGGCCGAUUGCUACAAGAGCGAAAGCUC”, the “apparent Kd” value runs as follows: under setting [3], 8.58 nM; under setting [4], 5.76 nM.

For the sequence “UUCGCUAAGGUGUAGCGAGACUUGCAAGAAGGGUGAAGAACAUGAGGAUCACCCAUGUAAUCCUUACAGGAUAUUGCUUGACGA”, the “apparent Kd” value turned out to be 273 nM under setting [3] and 33.1 nM under setting [4].

On to “CGUUCAGAGAACGAUACGAAUGGACAUGAGGAUCACCCAUGUAGAAGGACAGGAGAAUAACGACUGUAGGAUAUACAUUUAGUG”, for which the “apparent Kd” value runs as follows: under setting [1], 41.3 nM; under setting [2], 76 nM.

As to “AGAAACUACGAGAAGGACAUGUGGAAAAACGCAAACAUGAGGAUCACCCAUGUAGGAUAUCGUAGUUUCAGGAUCGUGAGAUCA”, the “apparent Kd” value reads like this: under setting [1], 304 nM; under setting [2], 367 nM.

For the sequence “UGGUACAUGGGAGGAUAUCCUCAAACAUGAGGAUCACCCAUGUAAAAUUAUAAGCCGAAAGGCAUGGAGAAGGCCCAUGUACCU”, the “apparent Kd” value was found to be 119 nM under setting [3] and 17 nM under setting [4].

In the case of “GGGAAUAAACCCGUCUCCGCCCAACCAGAAGGGCACGAUAAUAUUACAUGAGGAUCACCCAUGUUGCAGGAUAUGGUGGGCCUC”, the “apparent Kd” value reads like this: under setting [3], 180 nM; under setting [4], 76.9 nM.

For the sequence “ACAUGAGGAUCACCCAUGUGUGCAUAGGAUAUUGAGGAUCAGGGAUGUUUUUUUGGAUAUGCCCACAAGAAGGAUGAAAGUAUU”, the “apparent Kd” value is, setting by setting: under setting [3], 13.2 nM; under setting [4], 12.6 nM.

Consider “UUACUGUAAUAGAAGGGUAUUUGGGUUUUACAUGAGGAUCACCCAUGUUUUAUAGGAUAUGUUUAUAGUUUUUAAUCAAGUUUA”, for which the “apparent Kd” value is 91.1 nM under setting [1] and 68.7 nM under setting [2].

Consider “UACGUACAGAAGAACUCCGGGUCCAGAAGGGACAUGAGGAUCACCCAUGUACCGUUGAUUGCUUGUCAGGAUAUGGACCCAGCC”, for which the “apparent Kd” value runs as follows: under setting [1], 7.75 nM; under setting [2], 26.8 nM.

Turning to “AUAUCAUACCAAGGAUAUUUAGGACUUGUGUAGACAUGAGGAUCACCCAUGUGGCGUUAGUCACGGGAGAAGGUGGUAUGAUAU”, the “apparent Kd” value reads like this: under setting [3], 83 nM; under setting [4], 18.5 nM.

With “UUGGAUAUCACAGGAUAUGCUAAGGAUACCUUAGCAGAAGGGUGAUCCAUCCUAUGGCUGUACAUGAGGAUCACCCAUGUGUCA”, the “apparent Kd” value under setting [3] was 246 nM and the “apparent Kd” value under setting [4] came to 73.6 nM.

For “GAAUAUUCGUUGAACAUGAGGAUCACCCAUGUAACUUGACAUGAGGAUAUGGAUUCUAAUUGGAUCCAGAAGGCAUGAAUAUUC”, the “apparent Kd” value runs as follows: under setting [3], 75.3 nM; under setting [4], 26.9 nM.

“AAUUUAAUACAUGAGGAUCACCCAUGUAAAUUAAUUAAGAUCUAGGAUAUCAGCUCGUUUAGAGCUGAGAAGGAGAUCACAUGU”: the “apparent Kd” value runs as follows: under setting [3], 16.6 nM; under setting [4], 14.1 nM.

“AGACUGAAGCAAGGAUAUUGUAAGGUUAUCGUACAAGAAGGUGCUGUUUAUGUCUCUUUACAUGAGGAUCACCCAUGUUUUUAA”: the “apparent Kd” value reads like this: under setting [3], 22.2 nM; under setting [4], 23.5 nM.

For the sequence “UGAAAUCAUGUAGGAUAUGCAUGGCGAAGCUACGCAGAAGGACAUGAGGAUCACCCAUGUUCUAGCGUCUGAGUACAGAUGCAA”, the “apparent Kd” value stood at 19.6 nM under setting [1] and 64.9 nM under setting [2].

Take “AAAUCACAUGAGGAUCACCCAUGUGAGGAUAUGAUACUAUGUACUUCGGUACAUAGUAUCAGAAGGCAUGUGGA”: the “apparent Kd” value stood at 32 nM under setting [1] and 36.8 nM under setting [2].

In the case of “GCACGGCAUGUAGGAUAUCGAGCGCCGGGCGCUCGAGAAGGACAUGAGGAUCACCCAUGUACUCUCAGUGAGAGAGUGCUGUGC”, the “apparent Kd” value reads like this: under setting [1], 18.7 nM; under setting [2], 31.8 nM.

Take “CGCAACUCAGAUCUUUUGAACAUGAGGAUCACCCAUGUAUUGAGAAGGAGCUGGAAGAGAGACAGCUAGGAUAUCAGAGUUGCG”: the “apparent Kd” value by setting is: under setting [1], 5.4 nM; under setting [2], 5.73 nM.

Consider “GCUGCAUGCAGAGGAUAUAUAACAUGAGGAUCACCCAUGUUAAUAAUAUGGAUAAACCAGAUAGUAUAGAAGGCUGCAUGCAGC”, for which the “apparent Kd” value is, setting by setting: under setting [1], 19.5 nM; under setting [2], 23.8 nM.
